Measured values: ChEMBL document CHEMBL4145487, “A focused fragment library targeting the antibiotic resistance enzyme - Oxacillinase-48: Synthesis, structural evaluation and inhibitor design” (Eur J Med Chem, 2018)

Columns and labels:
[1] = Binding affinity to bacterial His-tagged beta-lactamase OXA-48 expressed in Escherichia coli strain BL21Star(DE3)pRARE by surface plasmon resonance assay; set-up: species or system Bacteria
In short: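 His-tagged OXA-48 amine-coupled to a CM5 chip to around 5000 RU (enzyme at 25 μg/mL in 10 mM MES pH 5.5). Ten dilutions from 400 μM to 10.5 μM were injected for 30 s with 60 s dissociation (300 s for kinetic binders). Sensorgrams were double-referenced. Kd came from a steady-state model with Rmax fixed via a positive control.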

[2] = Inhibition of bacterial beta-lactamase OXA-48 expressed in Escherichia coli strain BL21Star(DE3)pRARE using nitrocefin as substrate; set-up: species or system Bacteria
In short: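 OXA-48 carried its native signal peptide and was purified from the periplasm. The assay ran at 25 °C in 100 mM sodium phosphate pH 7.0 with 50 mM NaHCO3 and 0.2 mg/mL BSA, against 25 μM nitrocefin. Velocities were taken from the linear range. IC50 came from a nonlinear fit of response versus log inhibitor concentration, with bottom and top fixed from controls.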

IC50 [2] | pIC50 [2] | SMILES | Kd [1]
260 µM | 3.58 | NC(=O)c1cccc(-c2cccc(C(=O)O)c2)c1 | 220 µM
48 µM | 4.32 | CC(=O)Nc1ccc(-c2cc(C(=O)O)cc(-c3ccc(NC(C)=O)cc3)c2)cc1 | 70 µM
900 µM | 3.04 | O=C(O)c1cccc(-c2cccc(CO)c2)c1 | 230 µM
800 µM | 3.09 | O=C(O)c1cccc(-c2cncs2)c1 | 900 µM
1000 µM | 2.98 | NCCc1ccc(-c2cccc(C(=O)O)c2)cc1 | 970 µM
110 µM | 3.94 | O=C(O)c1cc(-c2ccc3ncccc3c2)cc(-c2ccc3ncccc3c2)c1 | 70 µM
470 µM | 3.33 | O=C(O)c1cccc(-c2ccc(O)cc2)c1 | 170 µM
2.9 µM | 5.54 | CC(=O)Nc1cccc(-c2cc(C(=O)O)cc(-c3ccc4ncccc4c3)c2)c1 | 49 to 60 µM
130 µM | 3.88 | O=C(O)c1cccc(-c2cccc(F)c2)c1 | 240 µM
36 µM | 4.48 | O=C(O)c1cccc(-c2ccc(-c3nnn[nH]3)cc2)c1 | 70 µM
35 µM | 4.45 | CC(=O)Nc1cccc(-c2cccc(C(=O)O)c2)c1 | 100 µM
110 µM | 3.95 | NCCc1cccc(-c2cccc(C(=O)O)c2)c1 | 300 µM
150 µM | 3.82 | COc1ccc(-c2cccc(C(=O)O)c2)cc1 | 250 µM
520 µM | 3.28 | CC(=O)NCCc1ccc(-c2cccc(C(=O)O)c2)cc1 | 190 µM
110 µM | 3.96 | CS(=O)(=O)NCc1cccc(-c2cccc(C(=O)O)c2)c1 | 110 µM
380 µM | 3.42 | CS(=O)(=O)c1ccc(-c2cccc(C(=O)O)c2)cc1 | 361 µM
110 µM | 3.98 | O=C(O)c1cccc(-c2ccc3ccccc3c2)c1 | 400 µM
330 µM | 3.48 | Nc1ccc(-c2cccc(C(=O)O)c2)cc1 | 330 µM
350 µM | 3.46 | Cc1nc(N)ncc1-c1cccc(C(=O)O)c1 | 113 µM
250 µM | 3.6 | COc1ccccc1-c1cccc(C(=O)O)c1 | 123 µM
260 µM | 3.59 | COC(=O)c1cccc(-c2cccc(C(=O)O)c2)c1 | 144 µM
450 µM | 3.35 | CC(=O)Nc1ccc(-c2cccc(C(=O)O)c2)cc1 | 290 µM
380 µM | 3.42 | CC(=O)c1ccc(-c2cccc(C(=O)O)c2)cc1 | 280 µM
1300 µM | 2.89 | O=C(O)c1cccc(-c2cnc(-n3ccnc3)nc2)c1 | 1000 to 1160 µM
90 µM | 4.05 | Cc1ccccc1-c1cccc(C(=O)O)c1 | 170 µM
1400 µM | 2.85 | NCc1ccc(-c2cccc(C(=O)O)c2)cc1 | 550 µM
180 µM | 3.73 | NC(=O)c1ccc(-c2cccc(C(=O)O)c2)cc1 | 200 to 350 µM

IC50 [2] | pIC50 [2] | SMILES | Kd [1]
120 µM | 3.91 | CS(=O)(=O)c1cccc(-c2cccc(C(=O)O)c2)c1 | 150 µM
130 µM | 3.89 | CC(=O)NCc1cccc(-c2cccc(C(=O)O)c2)c1 | 130 µM
230 µM | 3.64 | CC(=O)NCCc1cccc(-c2cccc(C(=O)O)c2)c1 | 170 µM
110 µM | 3.97 | O=C(O)c1cccc(-c2cccc(O)c2)c1 | 110 µM
800 µM | 3.1 | O=C(O)c1cccc(-c2cncnc2)c1 | 900 µM
400 µM | 3.4 | CSc1ccc(-c2cccc(C(=O)O)c2)cc1 | 1000 µM
2.9 µM | 5.53 | CC(=O)Nc1cccc(-c2cc(C(=O)O)cc(-c3cccc(NC(C)=O)c3)c2)c1 | 20 to 30 µM
500 µM | 3.3 | Cn1cccc1-c1cccc(C(=O)O)c1 | 590 µM
390 µM | 3.41 | CN(C)c1ccc(-c2cccc(C(=O)O)c2)cc1 | 220 µM
370 µM | 3.43 | CS(=O)(=O)Nc1ccc(-c2cccc(C(=O)O)c2)cc1 | 100 µM
130 µM | 3.89 | O=C(O)c1cccc(-c2ccccc2F)c1 | 170 µM
310 µM | 3.51 | O=C(O)c1cccc(-c2ccc3[nH]ccc3c2)c1 | 400 µM
360 µM | 3.44 | COc1cccc(-c2cccc(C(=O)O)c2)c1 | 226 µM
210 µM | 3.69 | COC(=O)c1ccccc1-c1cccc(C(=O)O)c1 | 200 µM
100 µM | 3.99 | CC(=O)Nc1cccc(-c2cc(C(=O)O)cc(-c3ccncc3)c2)c1 | 70 µM
250 µM | 3.6 | CC(=O)OCc1cccc(-c2cccc(C(=O)O)c2)c1 | 140 to 181 µM
35 µM | 4.46 | O=C(O)c1cccc(-c2ccccn2)c1 | 159 µM
600 µM | 3.22 | NCc1cccc(-c2cccc(C(=O)O)c2)c1 | 800 µM
170 µM | 3.76 | Nc1ccc(-c2cccc(C(=O)O)c2)cn1 | 130 µM
370 µM | 3.43 | CS(=O)(=O)NCCc1cccc(-c2cccc(C(=O)O)c2)c1 | 200 µM
240 µM | 3.61 | O=C(O)c1cccc(-c2ccc3cccnc3c2)c1 | 160 µM
60 µM | 4.24 | O=C(O)c1cccc(-c2cccc(-c3nnn[nH]3)c2)c1 | 70 µM
60 µM | 4.25 | O=C(O)c1cccc(-c2ccc(NS(=O)(=O)c3ccccc3)cc2)c1 | 210 µM
450 µM | 3.35 | CS(=O)(=O)NCc1ccc(-c2cccc(C(=O)O)c2)cc1 | 240 µM
170 µM | 3.78 | Cc1cccc(-c2cccc(C(=O)O)c2)c1 | 300 µM
50 µM | 4.3 | O=C(O)c1cccc(-c2ccccc2O)c1 | 175 µM
360 µM | 3.45 | O=C(O)c1cccc(-c2ccc(F)cc2)c1 | 312 µM
